Activity calls are given as the source filed them.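 Rule for the calls, unless noted: active = GFP response above 150% of the DMSO level; inconclusive = fewer than 70 events counted for a yeast strain; inactive = the rest.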
Legend:
[1] = hit retest on RPL19A-GFP reporter strain – cell-based, S. cerevisiae, flow cytometry, cherry picks, mother/daughter gates, confirmation (AID 2270;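 active = GFP response below 50% of the DMSO control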); settings: 3 h, at 10 µM, stronger effect = lower value, 100 = same GFP as DMSO wells
[2] = yeast TOR pathway reporter LAP4-GFP change – cell-based, cherry picks, flow cytometry, mother/daughter gates, confirmation (AID 2271;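 active = GFP response above 150% of the DMSO control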;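 note: ratio of sample to DMSO plate mean so 100% equals DMSO level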); settings: S. cerevisiae LAP4-GFP strain, 3 h, at 10 µM, stronger effect = higher value, 100 means same as DMSO control
Summary of the method: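 Material: Alexa 633-stained baker's yeast GFP-fusion strain; Compound dosing: single test-compound dose, 10 µM final; Incubation: 30 °C, 3 h compound incubation, rotating; Detection: HT flow cytometry, GFP fluorescence channel; Control set: positive rapamycin (400 ng/mL), negative DMSO.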

[3] = TOR pathway reporter MEP2-GFP, retest of hits – S. cerevisiae, flow cytometry GFP, cherry picks, confirmation (AID 2272;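 active = GFP response above 150% of the DMSO control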;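 note: ratio of well signal to plate DMSO mean so 100% equals DMSO level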); settings: S. cerevisiae MEP2-GFP strain, 3 h, at 10 µM, stronger effect = higher value
[4] = yeast AGP1-GFP fluorescence change, single-dose – cell-based, flow cytometry, S. cerevisiae, cherry picks, confirmation (AID 2273);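 note: median GFP channel fluorescence over the whole cell population gate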; settings: S. cerevisiae AGP1-GFP strain, 3 h, at 10 µM
[5] = TOR pathway CIT2 reporter hit retest – S. cerevisiae, GFP fusion, cherry picks, mother/daughter gates, confirmation (AID 2274); settings: S. cerevisiae CIT2-GFP strain, flow cytometry, 3 h, at 10 µM, stronger effect = higher value
[6] = measured here: daughter cell gate
[7] = measured here: mother cell gate
[8] = measured here: daughter cell gate response
[9] = measured here: mother cell gate response

Compound	GFP response vs DMSO [1]	GFP response vs DMSO [1, 6]	GFP response vs DMSO [1, 7]	GFP response relative to DMSO [2]	GFP response relative to DMSO [2, 8]	GFP response relative to DMSO [2, 9]	GFP response vs DMSO [3]	GFP response, % of DMSO [4]	GFP response, % of DMSO [5]	GFP response, % of DMSO [5, 6]	GFP response, % of DMSO [5, 7]
CCCC(=O)Nc1ccc(C(=O)/C=C/c2ccc(SC)cc2)cc1	99.5% (inactive)	98.1%	99.2%	105% (inactive)	103%	105%	102% (inactive)	97.2% (inactive)	95.2% (inactive)	94.8%	93.4%
Cc1cccc(CS(=O)(=O)c2ncc(Cl)c(C(=O)Nc3c(C)cccc3C)n2)c1	106% (inactive)	98.6%	107%	106% (inactive)	101%	107%	105% (inactive)	99.4% (inactive)	100% (inactive)	97.4%	101%
CC(=O)Nc1ccc(Nc2cc(C)nc3c(-c4ccc(Cl)cc4)c(C)nn23)cc1	94.6% (inactive)	94.4%	95.8%	94.1% (inactive)	92.8%	95.1%	100% (inactive)	95% (inactive)	105% (inactive)	105%	104%
O=c1c(-c2ccc(Cl)cc2)[n+]([O-])c2ccccc2n1O	103% (inactive)	102%	103%	193% (active)	141%	177%	112% (inactive)	93% (inactive)	92.1% (inactive)	90.9%	91%
O=C(Cc1ccc(Cl)cc1)NNC(=S)NC(=O)c1cccs1	104% (inactive)	104%	104%	150% (active)	151%	151%	114% (inactive)	102% (inactive)	109% (inactive)	115%	104%
Cc1nn(C(=O)c2ccco2)c(C)c1Sc1ccccc1	95.6% (inactive)	97%	94.4%	97.7% (inactive)	99%	95.4%	101% (inactive)	97% (inactive)	98.6% (inactive)	99.3%	98.2%
CC[n+]1c(/C=C/c2ccc(N(C)C)cc2)ccc2ccccc21	99.4% (inactive)	96.6%	96.5%	105% (inactive)	104%	106%	118% (inactive)	101% (inactive)	97.3% (inactive)	97.4%	96.8%
O=C(NCCCSc1ccccc1)c1cc(Cl)ccc1O	100% (inactive)	98%	102%	108% (inactive)	104%	110%	104% (inactive)	90.5% (inactive)	96.4% (inactive)	96.4%	94.5%
Cc1ccc(NC(=O)CCCSc2nc3ccccc3[nH]2)cc1	99.6% (inactive)	99.1%	100%	96.1% (inactive)	98.2%	98.2%	98.8% (inactive)	106% (inactive)	113% (inactive)	111%	114%
COc1ccc(CC(=O)NCc2ccccn2)cc1OC	97.6% (inactive)	97.8%	98%	93.8% (inactive)	95.6%	96.2%	100% (inactive)	100% (inactive)	97.8% (inactive)	96.5%	95.5%
CCOc1cc(/C=N/Nc2nc(C)cc(=O)[nH]2)ccc1O	102% (inactive)	102%	100%	89% (inactive)	87.9%	90.1%	104% (inactive)	100% (inactive)	106% (inactive)	106%	103%
O=C(O)c1ccccc1SC1CC(=O)N(c2ccc3c(c2)OCO3)C1=O (stereo unspecified)	97.6% (inactive)	102%	93.8%	106% (inactive)	102%	108%	103% (inactive)	102% (inactive)	95.8% (inactive)	99.3%	94.9%
Cc1ccc(S(=O)(=O)c2ncccc2N)cc1	99.4% (inactive)	99.4%	99%	101% (inactive)	101%	98.3%	100% (inactive)	102% (inactive)	101% (inactive)	101%	99.7%
Cc1ccc(-c2nnn(CC(=O)N(CC(=O)NC3CCCC3)c3ccc(F)cc3)n2)o1	97.4% (inactive)	98.4%	96.8%	97% (inactive)	95.9%	96.2%	99% (inactive)	104% (inactive)	100% (inactive)	103%	99.3%
O=C1c2ccsc2SCCN1Cc1ccc(Cl)cc1Cl	96% (inactive)	94.2%	95.5%	108% (inactive)	107%	110%	94.7% (inactive)	98.2% (inactive)	90.1% (inactive)	90.2%	91.9%
N/C(Cc1ccc(Cl)cc1)=N\OC(=O)c1cccc2ccccc12	96.2% (inactive)	82.1%	82.6%	199% (active)	127%	188%	126% (inactive)	88.1% (inactive)	139% (inactive)	97.4%	127%
COc1ccc(C2CC(c3ccccc3)=NN2S(=O)(=O)c2ccccc2)cc1 (stereo unspecified)	101% (inactive)	102%	101%	113% (inactive)	110%	112%	146% (inactive)	104% (inactive)	141% (inactive)	143%	136%
CC(C)c1nnc(NC(=O)c2nc(S(=O)(=O)Cc3ccccc3F)ncc2Cl)s1	98.4% (inactive)	97.8%	99.2%	108% (inactive)	107%	107%	110% (inactive)	101% (inactive)	102% (inactive)	102%	100%
CCc1ccc(C(=O)/C=C/c2ccc([N+](=O)[O-])o2)cc1	104% (inactive)	108%	103%	146% (inactive)	141%	152%	180% (active)	99.1% (inactive)	154% (active)	156%	148%
O=C(O)c1ccc(N/N=C/c2c(F)cccc2Cl)cc1	99.5% (inactive)	100%	98.1%	124% (inactive)	121%	124%	108% (inactive)	94% (inactive)	96.4% (inactive)	92.7%	94.5%
Cc1ccc(NC(=O)c2nc(S(=O)(=O)Cc3ccccc3C)ncc2Cl)cc1C	91.6% (inactive)	89.6%	91.6%	107% (inactive)	107%	107%	103% (inactive)	107% (inactive)	94.4% (inactive)	92.3%	94.9%
NC1=NC(=O)C(CC(=O)c2ccc(Cl)cc2)S1 (stereo unspecified)	99.9% (inactive)	100%	99.8%	106% (inactive)	99.3%	107%	102% (inactive)	96.7% (inactive)	96.4% (inactive)	96.4%	94.5%
O=C(O)CCC(=O)Nc1ccc(S(=O)(=O)c2ccc(NC(=O)CCC(=O)O)cc2)cc1	98.5% (inactive)	100%	97.7%	102% (inactive)	97.5%	102%	106% (inactive)	100% (inactive)	98.6% (inactive)	99.3%	99.3%
O=C(OCn1ncc(Br)c(Br)c1=O)c1ccc(F)cc1	99.7% (inactive)	99.8%	94.8%	210% (active)	183%	203%	116% (inactive)	106% (inactive)	99.3% (inactive)	108%	92.1%
CC(C)c1nnc(NC(=O)c2nc(S(=O)(=O)Cc3ccccc3)ncc2Cl)s1	98.5% (inactive)	101%	95.4%	102% (inactive)	101%	100%	106% (inactive)	102% (inactive)	100% (inactive)	99.3%	99.3%
N/C(=N\OC(=O)c1cc(Br)ccc1Cl)c1ccccn1	101% (inactive)	98.7%	97.7%	133% (inactive)	125%	135%	110% (inactive)	93.2% (inactive)	112% (inactive)	105%	114%

— PubChem BioAssay
